Legend:
[1] = tested on: TF-1; assay: Cytotoxicity against human erythroleukemia TF1 cells; format: functional, cell-based
Summary of the method: (§1)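 Dose-response proliferation assay over 0.16 to 20 µM (final) in tissue-culture plates. Cells were incubated 72 h at 37 °C in 5% CO2, and inhibition was read as Alamar Blue conversion by fluorescence at excitation/emission 544/590 nm.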

[2] = tested on: BT-20; assay: Cytotoxicity against human breast carcinoma, BT20 cells; format: functional, cell-based; summary of the method: as §1
[3] = tested on: MAT-Ly-Lu; assay: Cytotoxicity against rat prostate carcinoma, MatLyLu cells; format: functional, cell-based; summary of the method: as §1
[4] = tested on: KHOS/NP; assay: Cytotoxicity against human osteosarcoma, KHOS-NP cells; format: functional, cell-based; summary of the method: as §1
[5] = tested on: A-431; assay: Cytotoxicity against human epidermoid carcinoma, A431 cells; format: functional, cell-based; summary of the method: as §1
[6] = tested on: A-375; assay: Cytotoxicity against human melanoma, A375 cells; format: functional, cell-based; summary of the method: as §1
[7] = tested on: A549; assay: Cytotoxicity against human lung carcinoma, A549 cells; format: functional, cell-based; summary of the method: as §1
[8] = tested on: HCT-15; assay: Cytotoxicity against human colon carcinoma, HCT15 cells; format: functional, cell-based; summary of the method: as §1
[9] = tested on: HT-1376; assay: Cytotoxicity against human bladder carcinoma, HT1376 cells; format: functional, cell-based; summary of the method: as §1
[10] = tested on: PA-1; assay: Cytotoxicity against human ovarian teratocarcinoma, PA1 cells; format: functional, cell-based; summary of the method: as §1
[11] = tested on: HepG2; assay: Cytotoxicity against human hepatoma, HEPG2 cells; format: functional, cell-based; summary of the method: as §1
[12] = tested on: HEK293; assay: Cytotoxicity against HEK293 cells; format: functional, cell-based; conditions: Homo sapiens; summary of the method: as §1
[13] = tested on: BUD-8; assay: Cytotoxicity against human fibroblast, BUD8 cells; format: functional, cell-based; summary of the method: as §1
[14] = tested on: Ramos; assay: Cytotoxicity against human Burkitt lymphoma, RAMOS cells; format: functional, cell-based; summary of the method: as §1
[15] = tested on: Daudi; assay: Cytotoxicity against human Burkitt lymphoma, DAUDI cells; format: functional, cell-based; summary of the method: as §1
[16] = tested on: MES-SA; assay: Cytotoxicity against human uterine sarcoma, MES-SA cells; format: functional, cell-based; summary of the method: as §1
[17] = tested on: MES-SA/Dx5; assay: Cytotoxicity against human uterine sarcoma, MES-SA-Dx5 cells derived from MES-SA; format: functional, cell-based; summary of the method: as §1
[18] = tested on: CTLL; assay: Cytotoxicity against murine cytotoxic T cells, CTLL2; format: functional, cell-based; conditions: Mus musculus; summary of the method: as §1
[19] = organism: Rattus norvegicus; assay: Inhibition of blood vessel growth in rat aorta at 100 ug/mL; format: functional
Summary of the method: (§2)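 In vitro angiogenesis assay using rat aorta blood vessel fragments, with compounds dissolved in DMSO. The read-out is percent inhibition of blood vessel growth at each fixed test concentration.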

[20] = organism: Rattus norvegicus; assay: Inhibition of blood vessel growth in rat aorta at 10 ug/mL; format: functional; summary of the method: as §2
[21] = organism: Rattus norvegicus; assay: Inhibition of blood vessel growth in rat aorta at 1 ug/mL; format: functional; summary of the method: as §2
[22] = organism: Rattus norvegicus; assay: Inhibition of blood vessel growth in rat aorta at 0.1 ug/mL; format: functional; summary of the method: as §2
[23] = tested on: MCF7; assay: Cytotoxicity against human breast carcinoma, MCF7 cells; format: functional, cell-based; summary of the method: as §1

SMILES	IC50 [1] [µM]	IC50 [2] [µM]	IC50 [3] [µM]	IC50 [4] [µM]	IC50 [5] [µM]	IC50 [6] [µM]	IC50 [7] [µM]	IC50 [8] [µM]	IC50 [9] [µM]	IC50 [10] [µM]	IC50 [13] [µM]	IC50 [14] [µM]	IC50 [15] [µM]	IC50 [16] [µM]	IC50 [17] [µM]	IC50 [18] [µM]	inhibition at 100 µg/mL [19] [%]	inhibition at 10 µg/mL [20] [%]	inhibition at 1 µg/mL [21] [%]	inhibition at 0.1 µg/mL [22] [%]	further results
COc1ccc(/C=C(/CN2CCCC[C@H]2C)c2ccc(O)cc2)cc1OC	> 20	> 20	> 20	> 20	> 20	> 20	> 20	> 20	> 20	> 20	> 20	> 20	> 20	> 20	> 20	> 20	100	65	43		IC50 [11]: > 20 µM; IC50 [12]: > 20 µM
COc1cc2cc(CN3CCCC[C@H]3C)c3ccc(O)cc3c2cc1OC	8.4	11.6	> 20	13.4	20	9.38	15.2	7.97	6.04							8.1	100	85	47	18	
COc1ccc2ccc3cc(OC)c(OC)cc3c2c1	> 20	> 20	> 20	> 20	> 20	> 20	> 20	> 20	> 20	> 20	> 20	> 20	> 20	> 20	> 20	17.5	83	42			IC50 [23]: > 20 µM
COc1ccc2c3c(c4cc(OC)c(OC)cc4c2c1)C[C@H]1CCCCN1C3 [CRYPTOPLEURINE]		0.003	0.003	0.01	0.003	0.003	0.003	0.003	0.004	0.002	0.006	0.003	0.002	0.003	0.003						IC50 [23]: 0.003 µM
COc1ccc2c(CN3CCCC[C@H]3C)cc3cc(OC)c(OC)cc3c2c1	7.65	10.9	15	14	8.09	10.1	12	8.33	9.51	7.27	> 20	15.5	12	9.04	8.46	8.1		100	48	29	IC50 [11]: 7.27 µM; IC50 [12]: 17.1 µM
COc1ccc(/C=C(/CN2CCCC[C@@H]2C)c2ccc(O)cc2)cc1OC	> 20	> 20	> 20	> 20	> 20	> 20	> 20	> 20	> 20	> 20	> 20	> 20	> 20	> 20	> 20	> 20	100	42	53	31	IC50 [11]: > 20 µM; IC50 [12]: > 20 µM
COc1ccc2c(CN3CCCC[C@@H]3C)cc3cc(OC)c(OC)cc3c2c1	7.2	10.2	15	12.3	8.12	8.96	11.2	7.82	9.68	7.38	> 20	> 20	9.08	10.1	11.7	7.61	100	100	42	17	IC50 [11]: 8.12 µM; IC50 [12]: 15.5 µM
COc1ccc2c(CN(C)C)cc3cc(OC)c(OC)cc3c2c1	6.75	7.38	17.3	17.1	5.37	7.1	17	8.27	7.88	4.16	> 20	16.6	15.7	9.1	16.8	3.39		100	22	7	IC50 [23]: 18.6 µM
COc1ccc(/C(=C\c2ccc(OC)c(OC)c2)CN2CCCC[C@@H]2C)cc1	> 20	> 20	> 20	> 20	> 20	> 20	> 20	> 20	> 20	> 20	> 20	> 20	> 20	> 20	> 20	> 20	100	43	68	22	IC50 [11]: > 20 µM; IC50 [12]: > 20 µM
COc1ccc(/C(=C\c2ccc(OC)c(OC)c2)CN2CCCC[C@H]2C)cc1	> 20	> 20	> 20	> 20	> 20	> 20	> 20	> 20	> 20	> 20	> 20	> 20	> 20	> 20	> 20	> 20	100	62	59	36	IC50 [11]: > 20 µM; IC50 [12]: > 20 µM
COc1cc2cc(CN3CCCC[C@@H]3C)c3ccc(O)cc3c2cc1OC	9.8	13.7	> 20	15.4	13.8	11.2	16.6	8.41	8.31	8	18.2	18.2	13.5	14.1	11.8	9.09	100	74	58	35	IC50 [11]: 8.33 µM; IC50 [12]: 14.8 µM
